Data set [1] is described as follows: Cmax in CD1 mouse at 5 mg/kg, iv. The format is ADME, organism-based. Conditions: in vivo. Set-up: dose 5 mg/kg, route intravenous. The essentials:
(§1)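 Single dose to male CD-1 mice, either iv at 5 mg/kg or oral at 15 mg/kg. Plasma pharmacokinetic parameters were calculated from these dosings.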

The test system of data set [2] is HCT-116. As to the kind of experiment: Cell cycle arrest in human HCT116 cells assessed as decrease in S phase cells at 0.3 uM after 24 hrs by flow cytometry. The format is functional, cell-based. The essentials: (§2)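 HCT-116 cells treated for 24 h at several concentrations. Harvested, fixed in 70% ethanol at -20 °C, RNase treated (1 mg/mL), stained with propidium iodide. DNA content measured by flow cytometry to give phase distribution, including the subG1 population.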

For a further data set, the target named is Histone deacetylase 4 (Homo sapiens, UniProt P56524). Nature of the data set: Inhibition of HDAC4 using carboxyfluorescein-labeled peptide as substrate after 17 hrs by fluorescence assay. A digest of the protocol: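 Stopped with HEPES/0.08% SDS. Substrate and product separated electrophoretically, read by green fluorescence. Duplicates. IC50 from 12-point concentration-response curves by nonlinear regression. Run by contract lab.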
Chain of Histone deacetylase 4 (P56524 whole entry): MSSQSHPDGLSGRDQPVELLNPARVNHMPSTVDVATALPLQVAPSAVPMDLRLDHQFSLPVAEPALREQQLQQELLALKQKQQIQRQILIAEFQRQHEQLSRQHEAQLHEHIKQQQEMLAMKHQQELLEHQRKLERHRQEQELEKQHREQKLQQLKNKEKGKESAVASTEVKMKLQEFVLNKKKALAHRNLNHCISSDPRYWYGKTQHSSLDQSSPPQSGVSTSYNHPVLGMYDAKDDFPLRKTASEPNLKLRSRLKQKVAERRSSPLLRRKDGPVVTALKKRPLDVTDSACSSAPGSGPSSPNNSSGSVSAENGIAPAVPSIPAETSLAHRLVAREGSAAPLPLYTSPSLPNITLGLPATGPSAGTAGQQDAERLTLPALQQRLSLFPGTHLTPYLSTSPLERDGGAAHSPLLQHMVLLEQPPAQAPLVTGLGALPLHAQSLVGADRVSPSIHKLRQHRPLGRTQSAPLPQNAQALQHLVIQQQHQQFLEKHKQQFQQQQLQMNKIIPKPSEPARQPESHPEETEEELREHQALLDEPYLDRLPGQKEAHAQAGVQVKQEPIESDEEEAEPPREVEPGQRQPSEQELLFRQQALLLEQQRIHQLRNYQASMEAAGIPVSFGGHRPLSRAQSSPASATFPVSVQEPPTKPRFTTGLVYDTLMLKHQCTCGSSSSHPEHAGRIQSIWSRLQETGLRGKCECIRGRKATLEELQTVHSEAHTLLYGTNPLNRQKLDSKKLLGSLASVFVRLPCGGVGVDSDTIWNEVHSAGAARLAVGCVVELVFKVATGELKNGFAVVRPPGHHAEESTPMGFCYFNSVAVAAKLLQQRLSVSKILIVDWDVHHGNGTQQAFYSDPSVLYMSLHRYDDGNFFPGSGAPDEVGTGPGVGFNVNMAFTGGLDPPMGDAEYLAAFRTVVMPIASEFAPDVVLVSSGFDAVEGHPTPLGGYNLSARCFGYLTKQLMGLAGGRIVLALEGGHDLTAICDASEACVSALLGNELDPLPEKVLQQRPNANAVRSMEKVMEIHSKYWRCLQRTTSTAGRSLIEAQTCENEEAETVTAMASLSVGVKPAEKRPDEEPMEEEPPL

In data set [3] the target is T1, Histone deacetylase (Homo sapiens) (UniProt Q13547+O15379+Q9UBN7+Q92769+Q9UQL6+Q8WUI4+Q9BY41+Q96DB2+P56524+Q9UKV0+Q969S8). Conditions: HCT-116, 0.001 to 10 uM.
A short description of data set [4]: AUC (0 to infinity) in CD1 mouse at 5 mg/kg, iv. The class given is ADME, organism-based. Set-up: time infinity, dose 5 mg/kg, route intravenous. Conditions: plasma. The essentials:
as §1

Data set [5] in a line: Tmax in CD1 mouse at 5 mg/kg, iv and 15 mg/kg, po. Conditions: in vivo. The class given is ADME, organism-based. The essentials:
as §1

Data set [6] can be described thus: Elimination half life in CD1 mouse at 5 mg/kg, iv and 15 mg/kg, po. The class given is ADME, organism-based. The settings on record: in vivo, read-out: beta t1/2 (converted). A digest of the protocol:
as §1

Data set [7] concerns the target T2, Protein deacetylase HDAC6 (Homo sapiens, UniProt Q9UBN7).
T2 sequence (Q9UBN7 whole entry): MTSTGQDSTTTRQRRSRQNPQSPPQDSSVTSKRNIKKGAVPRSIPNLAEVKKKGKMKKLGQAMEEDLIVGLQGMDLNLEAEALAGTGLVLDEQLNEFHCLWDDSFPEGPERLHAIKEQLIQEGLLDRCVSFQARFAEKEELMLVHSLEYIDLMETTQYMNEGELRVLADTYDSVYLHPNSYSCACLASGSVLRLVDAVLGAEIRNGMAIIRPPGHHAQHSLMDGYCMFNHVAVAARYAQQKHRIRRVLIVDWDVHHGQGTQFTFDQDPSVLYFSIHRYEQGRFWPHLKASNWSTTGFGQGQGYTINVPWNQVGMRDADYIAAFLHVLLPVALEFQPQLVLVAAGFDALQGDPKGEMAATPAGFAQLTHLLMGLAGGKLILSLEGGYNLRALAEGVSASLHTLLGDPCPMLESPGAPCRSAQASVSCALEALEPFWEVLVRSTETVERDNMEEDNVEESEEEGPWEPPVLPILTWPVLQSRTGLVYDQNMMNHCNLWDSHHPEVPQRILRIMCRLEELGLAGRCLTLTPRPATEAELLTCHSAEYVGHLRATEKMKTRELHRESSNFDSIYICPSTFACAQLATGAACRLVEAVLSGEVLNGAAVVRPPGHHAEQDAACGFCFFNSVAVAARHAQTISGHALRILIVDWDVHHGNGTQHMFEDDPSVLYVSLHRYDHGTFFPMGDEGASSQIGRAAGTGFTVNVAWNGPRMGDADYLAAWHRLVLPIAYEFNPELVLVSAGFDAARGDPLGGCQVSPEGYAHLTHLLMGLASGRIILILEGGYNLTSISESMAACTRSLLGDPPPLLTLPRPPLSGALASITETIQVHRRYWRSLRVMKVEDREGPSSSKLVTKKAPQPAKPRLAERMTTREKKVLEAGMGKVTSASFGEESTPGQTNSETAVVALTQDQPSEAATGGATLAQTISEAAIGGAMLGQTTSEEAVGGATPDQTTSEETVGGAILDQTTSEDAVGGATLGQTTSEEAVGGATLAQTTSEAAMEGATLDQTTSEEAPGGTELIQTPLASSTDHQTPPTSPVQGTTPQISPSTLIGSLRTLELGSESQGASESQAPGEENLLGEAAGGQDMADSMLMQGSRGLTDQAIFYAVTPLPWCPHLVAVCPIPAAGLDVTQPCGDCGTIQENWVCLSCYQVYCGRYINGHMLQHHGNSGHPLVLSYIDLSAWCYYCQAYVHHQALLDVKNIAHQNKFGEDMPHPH
Nature of the data set: Inhibition of HDAC6 using carboxyfluorescein-labeled peptide as substrate after 17 hrs by fluorescence assay. A digest of the protocol:
(§3)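 Purified HDAC isoforms incubated with compound and 1 μM carboxyfluorescein-labelled peptide for 17 h at 25 °C. Reaction stopped with HEPES/0.08% SDS. Substrate and product separated electrophoretically and read by fluorescence. Run in duplicate. IC50 from 12-point curves by nonlinear regression.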

Data set [8] concerns the target T1, Histone deacetylase (Homo sapiens). Conditions: HCT-116, 100 uM.
Data set [9] relates to HCT-116. As to the kind of experiment: Cell cycle arrest in human HCT116 cells assessed as accumulation at G2M phase at 1 to 3 uM after 24 hrs by flow cytometry. The class given is functional, cell-based. A digest of the protocol: as §2
A short description of data set [10]: Tmax in mouse. The class given is ADME, organism-based. The settings on record: in vivo.
Data set [11] concerns HCT-116. Nature of the data set: Antiproliferative activity against human HCT116 cells after 72 hrs by CellTiter-Glo luminescent cell viability assay. The class given is functional, cell-based. Conditions: HCT-116, 72 h. A digest of the protocol: (§4)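 Cells in exponential growth exposed to a range of inhibitor concentrations for 72 h. CellTiter-Glo reagent added, mixed 2 min to lyse cells, luminescence read 10 min later. IC50 derived from the concentration–response. Replicates n ≥ 2, mean shown.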

For data set [12], the system named is HCT-116. Nature of the data set: Antitumor activity against human HCT116 cells xenografted in po dosed CD1 nude mouse assessed as reduced tumor volume administered for 5 days/week for 17 days. The format is functional, organism-based. The essentials:
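Female CD-1 nude mice bearing subcutaneous flank HCT-116 tumours (5 × 10⁶ cells injected). Dosing began at about 100 mm³ tumour volume. Given orally at 35–150 mg/kg in water with 5% DMSO and 9.5% encapsin, 5 days/week for 17 days. Tumour volume tracked against vehicle controls. T/C = mean relative tumour volume treated / control.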

Another data set relates to K562. Nature of the data set: Antiproliferative activity against human K562 cells after 72 hrs by CellTiter-Glo luminescent cell viability assay. The format is functional, cell-based. The settings on record: K562, 72 h. The essentials: as §4
Data set [13] concerns HCT-116. As to the kind of experiment: Cell cycle arrest in human HCT116 cells assessed as accumulation at subG1 phase after 24 hrs by flow cytometry. The class given is functional, cell-based. The essentials:
as §2

In the next data set the target is Histone deacetylase 3 (Homo sapiens, UniProt O15379). Nature of the data set: Inhibition of HDAC3 using carboxyfluorescein-labeled peptide as substrate after 17 hrs by fluorescence assay. The essentials:
as §3

For data set [14], the system named is HCT-116. As to the kind of experiment: Cell cycle arrest in human HCT116 cells assessed as accumulation at G0/G1 phase at 1 to 3 uM after 24 hrs by flow cytometry. The class given is functional, cell-based. Conditions: in the assay text read “G2/M phase” for “G0/G1 phase”. A digest of the protocol: as §2
The nature of data set [15]: AUC (0 to infinity) in CD1 mouse at 15 mg/kg, po. The format is ADME, organism-based. Also noted: time infinity, dose 15 mg/kg, route oral. Conditions: plasma. A digest of the protocol: as §1

Experimental findings from ChEMBL document CHEMBL1938288, “Discovery, synthesis, and pharmacological evaluation of spiropiperidine hydroxamic acid based derivatives as structurally novel histone deacetylase (HDAC) inhibitors” (J Med Chem, 2011) are described below.

pIC50: −log10 of the molar value. The source made the active and inactive calls. No cut-off for these calls is given here.

Chain of Histone deacetylase 3 (O15379 whole entry): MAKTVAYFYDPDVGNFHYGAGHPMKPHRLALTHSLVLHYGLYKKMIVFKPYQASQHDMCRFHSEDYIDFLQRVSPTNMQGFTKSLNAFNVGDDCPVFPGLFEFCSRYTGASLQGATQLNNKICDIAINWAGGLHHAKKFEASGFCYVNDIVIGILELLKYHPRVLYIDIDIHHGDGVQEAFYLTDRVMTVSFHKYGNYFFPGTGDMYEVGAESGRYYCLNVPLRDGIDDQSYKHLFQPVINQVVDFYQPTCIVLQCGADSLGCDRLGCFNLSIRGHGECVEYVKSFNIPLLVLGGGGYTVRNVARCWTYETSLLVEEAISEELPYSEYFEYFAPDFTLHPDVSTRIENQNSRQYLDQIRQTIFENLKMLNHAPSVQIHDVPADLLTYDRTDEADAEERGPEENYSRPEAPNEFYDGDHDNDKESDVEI

In [1], `O=C(/C=C/c1ccc2c(c1)C(=O)CC1(CCN(Cc3ccccc3)CC1)O2)NO` returned a Cmax of 12.5 µM. In addition, the outcome in the data set with HCT-116 [2], with HCT-116 [9] and in the data set with HCT-116 [14] was Active. For the same compound, the pIC50 on Histone deacetylase 4 was 6.90; in [7], 7.59; with HCT-116 [11], 6.32; in the data set with K562 it was 6.40; on Histone deacetylase 3, 8.03. Also, in data set [3], the inhibition entry is “tde”. The AUC(0-inf) amounted to 847 ng·h/mL in [4] and 800 ng·h/mL in [15]. The Tmax in data set [5] and in data set [10] was 15 min throughout. Moreover, the half-life in [6] is 504 min. Moreover, in [8], the inhibition result is “Active”. For the same compound, the Activity result in the data set on HCT-116 [12] and in the data set on HCT-116 [13] was “Dose-dependent effect” in each case.
